Bioassay records as filed in PubChem.
Apaf-1 inh = blocks human Apaf-1 apoptosome activity. inhibition, % at 20 µM. reconstituted apoptosome caspase-3 activity, DEVD-Rh110 fluorescence. actives 0.71% (n = 330,000). O14727; active means inhibition of at least 40% at 20 µM
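Material: reconstituted apoptosome with Apaf-1, cytochrome c, caspase-9, procaspase-3, dATP / Buffer or medium: pH 7.5 Hepes buffer with CHAPS, BSA, DTT / Also added: cytochrome c with DEVD-Rh110 / Schedule: compound with Apaf-1, dATP, procaspase-3 30 min, then 50 min reaction, room temperature / Technique: rhodamine 110 fluorescence at Ex 480/Em 540 nm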
UBC13 inh = blocks human UBC13 polyubiquitin chain formation; P61088; inhibition, % at 20 µM; AID 485273; actives 0.47% (n = 330,000); TR-FRET; in the data active means inhibition above about 45%, passing the limit was not always enough
SENP6 inh = inhibitors of human SENP6 protease. AID 2599. inhibition, % at 10 µM. Recombinant SENP6 catalytic domain, aminoluciferin luminescence. actives 1.8% (n = 330,000). Q9GZR1;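 active means inhibition above about 50% at the single tested dose, limit read from the data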
SENP7 inh = blocks the human protease SENP7 | Q9BQF6 | inhibition, % at 5 µM | recombinant SENP7, Z-RLRGG-aminoluciferin luminescence, 40 min | actives 1.5% (n = 330,000);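 active means inhibition above about 50% at the single test dose, limit read from the data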
SENP8 block-1 = blocks the human protease SENP8; purified SENP8, Z-RLRGG-aminoluciferin cleavage, luminescence; actives 1.2% (n = 330,000); AID 2540; inhibition, % at 10 µM; in the data active means inhibition above about 50%
SENP8 block-2 = blocks human SENP8 cleavage of Nedd8 substrate; Q96LD8; recombinant SENP8, Nedd8 substrate fluorescence; inhibition, % at 20 µM; actives 0.64% (n = 360,000); in the data active means inhibition mostly above about 40%, no sharp cut-off; inactive means mostly below about 27%
Casp3 UBC13 ctr = inhibits human caspase-3 in UBC13 counter-screen. shares compounds with UBC13 inh. Recombinant caspase-3, Caspase-Glo 3/7 luminescence, 60 min. inhibition, % at 20 µM. actives 4% (n = 1,400). AID 488856;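 active means mean inhibition across replicates above about 26%, limit read from the data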
UBC13 conf = human UBC13 polyubiquitin inhibition, confirmed; actives 68% (n = 1,400); shares compounds with UBC13 inh; UBC13 polyubiquitination, TR-FRET, biochemical; AID 488859; inhibition, % at 10 µM; in the data active means inhibition above about 45%
Apaf-1 inh conf = confirmation of Apaf-1 inhibitors. AID 504614. reconstituted apoptosome, caspase-3 DEVD-Rh110 fluorescence. actives 25% (n = 1,800). shares compounds with Apaf-1 inh. inhibition, % at 20 µM;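 active means mean inhibition of at least 40% at 20 µM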
Rh110 interf inh = counter-screen for Apaf-1 inhibitors: fluorescence interference; shares compounds with Apaf-1 inh; activation (fluorescence interference), % at 20 µM; AID 504615; 1,800 tested, under 10 active; Rh110 fluorescence interference, quenched caspase reaction;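 active means signal rise of 40% or more at 20 µM, treated as a fluorescence artifact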
Apaf1 inh interf = Apaf-1 inhibitor counter-screen fluorescence artifact | AID 588538 | fluorescence interference counterscreen, Apaf-1 assay format | 460 tested, under 10 active | IC50, µM | shares compounds with Apaf-1 inh; call rule not given here
Of the large screens only hits and unclear results are named; the others gave an inactive call (follow-up assays come after a bar, where shown). Compounds with a hit are over-represented: about 3% of the library has one in this group of screens.

C=C(Cl)COc1ccc2c(CCCC)cc(=O)oc2c1	none
CC1(c2nnnn2-c2ccc3c(c2)OCCO3)CCC(=O)N1CCCn1ccnc1 (centres undefined)	none (no result: Apaf-1 inh, UBC13 inh, SENP6 inh, SENP7 inh, SENP8 block-1)
CCOc1cc(/C=C/C(=O)Nc2ccc(C(=O)NCCN(CC)CC)cc2)ccc1OCC(C)C	Apaf-1 inh 47.3, UBC13 inh 77.8 | Casp3 UBC13 ctr inactive | UBC13 conf 96.2 | Apaf-1 inh conf inactive | Rh110 interf inh inactive
CCOC(=O)C1=C(c2ccccc2)NC(N)=NC1c1ccc(OCc2ccc(Cl)cc2)c(OC)c1 (centres undefined)	Apaf-1 inh 58.1, UBC13 inh 48.8 | Casp3 UBC13 ctr inactive | UBC13 conf 87.3 | Apaf-1 inh conf 63.5 | Rh110 interf inh inactive | Apaf1 inh interf inactive
COC(=O)c1c(NC(=O)c2ccc(OC(C)C)cc2)sc2c1CC(C)(C)NC2(C)C	Apaf-1 inh 53, UBC13 inh 84 | Casp3 UBC13 ctr inactive | UBC13 conf 60 | Apaf-1 inh conf inactive | Rh110 interf inh inactive
C#CCOCCOCCOCCNc1nc(N2CCN(C(=O)CCCCCCCCCCNC(=O)[C@@H](CCSC)n3cc(CCO)nn3)CC2)nc(N2CCN(C(=O)CCCCCCCCCCNC(=O)[C@H](CCC(=O)O)n3cc(CCCCCN)nn3)CC2)n1	Apaf-1 inh 62, UBC13 inh 102 | Casp3 UBC13 ctr inactive | UBC13 conf 77 | Apaf-1 inh conf inactive | Rh110 interf inh inactive
CC/C(=C(\c1ccc(O)cc1)c1ccc(OCCN(C)C)cc1)c1ccccc1	Apaf-1 inh 65.3, UBC13 inh 78.8 | Casp3 UBC13 ctr inactive | UBC13 conf 54.6 | Apaf-1 inh conf inactive | Rh110 interf inh inactive
COc1cccc(-c2sc3ccccc3c2-c2ccc(OCCN3CCCC3)cc2)c1	Apaf-1 inh 71, UBC13 inh 84 | Casp3 UBC13 ctr inactive | UBC13 conf 68 | Apaf-1 inh conf inactive | Rh110 interf inh inactive
C#CCOCCOCCOCCNc1nc(N2CCN(C(=O)[C@H](CCCCN)n3cc([C@@H](N)[C@H](C)CC)nn3)CC2)nc(N2CCN(C(=O)[C@H](CCCCN)n3cc([C@@H](N)CC(N)=O)nn3)CC2)n1	Apaf-1 inh 44, UBC13 inh 99 | Casp3 UBC13 ctr inactive | UBC13 conf 107 | Apaf-1 inh conf inactive | Rh110 interf inh inactive
CCOc1ccc(C(C(=O)NCC2CCCO2)N(C(=O)c2snc(C(N)=O)c2N)c2cccc(F)c2)cc1 (centres undefined)	none
O=C(NCc1cccc(C(F)(F)F)c1)c1ccc2nc([C@@H]3O[C@H](CO)[C@@H](O)[C@H]3O)[nH]c2c1	none (no result: Apaf-1 inh, UBC13 inh, SENP6 inh, SENP7 inh, SENP8 block-1)
FC(F)(F)c1cc(CO[C@@H]2CCCN[C@@H]2c2ccccc2)cc(C(F)(F)F)c1	Apaf-1 inh 47.3, UBC13 inh 58.2 | Casp3 UBC13 ctr inactive | UBC13 conf 55.2 | Apaf-1 inh conf inactive | Rh110 interf inh inactive
COc1cccc(NC(=O)Nc2cc(Cl)ccc2C)c1	none
CC(=O)N1CCC(C(=O)N2c3ccccc3N=C(c3ccc(C(F)(F)F)cc3)C2C(=O)NC2CCCC2)CC1 (centres undefined)	none (no result: Apaf-1 inh, UBC13 inh, SENP6 inh, SENP7 inh, SENP8 block-1)
C#CCOCCOCCOCCNc1nc(N2CCN(C(=O)CCCCCCCCCCNC(=O)[C@@H](CCC(=O)O)n3cc(CCCCCN)nn3)CC2)nc(N2CCN(C(=O)CCCCCCCCCCNC(=O)[C@H](CCCCN)n3cc(C[C@@H](C)CC)nn3)CC2)n1	Apaf-1 inh 72, UBC13 inh 120 | Casp3 UBC13 ctr inactive | UBC13 conf 124 | Apaf-1 inh conf 50 | Rh110 interf inh inactive | Apaf1 inh interf inactive
CN1CCN(CCCN2c3ccccc3Sc3ccc(C(F)(F)F)cc32)CC1	Apaf-1 inh 54.1, UBC13 inh 90.4 | Casp3 UBC13 ctr inactive | UBC13 conf 97.9 | Apaf-1 inh conf inactive | Rh110 interf inh inactive
OCCN1CCN(CC/C=C2/c3ccccc3Sc3ccc(Cl)cc32)CC1	Apaf-1 inh 43, UBC13 inh 74 | Casp3 UBC13 ctr inactive | UBC13 conf 60 | Apaf-1 inh conf inactive | Rh110 interf inh inactive
Cc1ccc(C(=O)Nc2cccc(C(=O)N3CCOCC3)c2)cc1	none
CN(C)c1ccc(C=NNc2ccccn2)c(Cl)c1	none (no result: Apaf-1 inh, UBC13 inh, SENP6 inh, SENP7 inh, SENP8 block-1)
O=C1Nc2ccc(C(F)(F)F)cc2N2CCCC12 (centres undefined)	none (no result: SENP8 block-2)
COc1ccc(CNC(=O)c2ccc(-n3ccnc3)c3ccoc23)cc1OC	none (no result: Apaf-1 inh, UBC13 inh, SENP6 inh, SENP7 inh, SENP8 block-1)
CC(C)(C)C(=O)Nc1cccc(-c2nc3ccccc3c(=O)o2)c1	none
C#CCOCCOCCOCCNc1nc(N2CCN(C(=O)CCCCCCCCCCNC(=O)[C@@H](CCSC)n3cc(CCO)nn3)CC2)nc(N2CCN(C(=O)CCCCCCCCCCNC(=O)[C@H](CO)n3cc(CCCCCN)nn3)CC2)n1	Apaf-1 inh 71, UBC13 inh 118 | Casp3 UBC13 ctr inactive | UBC13 conf 123 | Apaf-1 inh conf 40 | Rh110 interf inh inactive | Apaf1 inh interf inactive
CCC(C)[C@H](N)C(=O)N[C@H]1CCC2C3CC=C4C[C@@H](O)CC[C@]4(C)C3CC[C@@]21C (some centres undefined)	none (no result: Apaf-1 inh, UBC13 inh, SENP6 inh, SENP7 inh, SENP8 block-1)
COc1ccc(-c2sc3ccccc3c2-c2ccc(OCCN3CCCCC3)cc2)cc1	Apaf-1 inh 55, UBC13 inh 72 | Casp3 UBC13 ctr inactive | UBC13 conf inconclusive | Apaf-1 inh conf inactive | Rh110 interf inh inactive
CC1(C(=O)NS(=O)(=O)c2ccc(F)cc2F)CCN1C(=O)c1ccccc1CCc1ccccc1 (centres undefined)	none (no result: Apaf-1 inh, UBC13 inh, SENP6 inh, SENP7 inh, SENP8 block-1)
C#CCOCCOCCOCCNc1nc(N2CCN(C(=O)[C@H](Cc3ccc(O)cc3)n3cc([C@@H](N)C(C)CC)nn3)CC2)nc(N2CCN(C(=O)[C@H](Cc3cc4ccccc4[nH]3)n3cc([C@@H](N)CC(C)C)nn3)CC2)n1 (some centres undefined)	Apaf-1 inh 47, UBC13 inh 76 (no result: SENP8 block-2) | Casp3 UBC13 ctr inactive | UBC13 conf 56 | Apaf-1 inh conf inactive | Rh110 interf inh inactive
Cc1cccc(C)c1NC(=O)C1(C)CCC(=O)N1CCc1c[nH]c2ccccc12 (centres undefined)	none (no result: Apaf-1 inh, UBC13 inh, SENP6 inh, SENP7 inh, SENP8 block-1)
c1ccc2c(C[C@@H]3CNCCN3CCC34CC5CC(CC(C5)C3)C4)cccc2c1	Apaf-1 inh 66, UBC13 inh 50 | Casp3 UBC13 ctr inactive | UBC13 conf 53 | Apaf-1 inh conf inactive | Rh110 interf inh inactive
COc1ccc(NC(=O)c2cc(-c3cc(F)ccc3OC(C)C)n[nH]2)c(C)c1	none (no result: Apaf-1 inh, UBC13 inh, SENP6 inh, SENP7 inh, SENP8 block-1)
CC(=O)Nc1ccc2c(c1)OCO2	none
COc1ccc(C(=O)N2CCN(c3nc4cc(C)cc(C)c4cc3C#N)CC2)cc1	none (no result: Apaf-1 inh, UBC13 inh, SENP6 inh, SENP7 inh, SENP8 block-1)
Cc1ccc(NC(=O)CN(C)C(=O)c2ccc3[nH]c4c(c3c2)CC(C)CC4)cc1 (centres undefined)	Apaf-1 inh 58.9, UBC13 inh 66.2 | Casp3 UBC13 ctr inactive | UBC13 conf 47.8 | Apaf-1 inh conf 45.1 | Rh110 interf inh inactive | Apaf1 inh interf inactive
